Results on 1 compound are retold here after ChEMBL document CHEMBL3120069, “Chemical genetics-based discovery of indole derivatives as HCV NS5B polymerase inhibitors” (Eur J Med Chem, 2014).

The EC50 is the midpoint of the concentration-response curve. The term CC50 denotes the concentration at which the toxic effect on the cells reaches its halfway point. Broadly, the IC50 is the concentration at which inhibition is half-maximal. The term EC90 denotes the concentration at which the effect reaches the 90% level.

For data set [1], the system named is Hepatitis C virus. Nature of the data set: Antiviral activity against Hepatitis C virus Con1 Bart79I genotype 1b expressing YFP infected in human Huh7.5 cells assessed as NS5A S2204I mutant synthesis at 5 uM after 120 hrs by FACS analysis (reference value: 66%). Format: functional, Hepacivirus hominis, subtype 1b Con1 Bart79I, Huh-7. The method, boiled down:
(§1)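 Huh7.5 cells stably carrying Bart79I-YFP subgenomic replicon (G418 selection), treated with DMSO or compound. Dose series over 5 days (120 h), or 10 M with sampling at 24, 48, 72 h. Cells washed, resuspended in PBS, and NS5A-YFP-positive cells counted by FACS. EC50 and T1/2 taken from response curves.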
Background: In flow cytometry, cells or beads pass a laser one at a time.

Data set [2] has as its system Hepatitis C virus. Nature of the data set: Antiviral activity against Hepatitis C virus Con1 Bart79I genotype 1b infected in human Huh7.5 cells assessed as inhibition of NS5A S2204I mutant synthesis at 10 uM by Western blot analysis. Format: functional, organism-based. The following applies: Hepacivirus hominis, subtype 1b Con1 Bart79I, Huh-7, TDE = time-dependent effect. The method, boiled down: (§2)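 Bart79I replicon Huh7.5 cells, 1.5×10⁵/well, treated with DMSO or compound. Dose series for 5 days (120 h), or 10 M for 24, 48, 72 h. Lysed in RIPA with protease inhibitors and protein quantified by Bradford. NS5A and β-actin measured by Western blot, with NS5A normalized to β-actin. EC50 and T1/2 taken from response curves.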
(In general: In western blotting, separated proteins are transferred to a membrane and probed.)

The test system of data set [3] is Hepatitis C virus. The data set is described as follows: Antiviral activity against Hepatitis C virus Con1 Bart79I genotype 1b expressing YFP infected in human Huh7.5 cells assessed as NS5A S2204I mutant synthesis at 10 uM after 24 hrs by FACS analysis (reference value: 52.2%). Type of data set: functional, Hepacivirus hominis, subtype 1b Con1 Bart79I, Huh-7. The method, boiled down:
as §1

The test system of data set [4] is Hepatitis C virus. Nature of the data set: Antiviral activity against Hepatitis C virus JFH-1 J6 genotype 2a infected in human Huh7.5 cells assessed as inhibition of viral core synthesis after 120 hrs by Western blot analysis. Format: functional, organism-based. The method, boiled down: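 J6/JFH1 RNA-transfected Huh7.5 cells, 1.5 × 10⁵ per well, given DMSO or increasing concentrations for 120 h. RIPA lysates with protease inhibitors, protein by Bradford; HCV core and β-actin by Western blot, core normalised to β-actin. EC50 from dose-response.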

Data set [5] deals with Hepatitis C virus. Nature of the data set: Antiviral activity against Hepatitis C virus JFH-1 J6 genotype 2a infected in human Huh7.5 cells assessed as time required for reducing viral core level by half at 10 uM by Western blot analysis. Type of data set: functional, organism-based. The following applies: Hepacivirus hominis, subtype 2a JFH1 J6, Huh-7. Summed up:
(§3)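 J6/JFH1 RNA-transfected Huh7.5 cells on 10 µM compound, lysed at 24, 48, 72 h. HCV core and β-actin probed by Western blot, core intensity normalised to β-actin; T1/2 from the time-response curve.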

In data set [6] the test system is Hepatitis C virus. The data set is described as follows: Antiviral activity against Hepatitis C virus Con1 Bart79I genotype 1b infected in human Huh7.5 cells assessed as inhibition of NS5A S2204I mutant synthesis after 120 hrs by Western blot analysis. Format: functional, organism-based. The following applies: subtype 1b Con1 Bart79I. The method, boiled down:
as §2

Data set [7] concerns Hepatitis C virus. The data set is described as follows: Antiviral activity against Hepatitis C virus JFH-1 J6 genotype 2a infected in human Huh7.5 cells assessed as inhibition of viral RNA replication after 72 hrs by real time qRT-PCR analysis. Format: functional, organism-based. In general terms: Real-time PCR tracks product formation cycle by cycle.
The nature of data set [8]: Selectivity ratio of EC50 for Hepatitis C virus JFH-1 J6 genotype 2a to EC50 for Hepatitis C virus Con1 Bart79I genotype 1b expressing NS5A S2204I mutant. Format: functional.
For data set [9], the system named is Hepatitis C virus. Nature of the data set: Antiviral activity against Hepatitis C virus Con1 Bart79I genotype 1b expressing NS5A S2204I mutant infected in human Huh7.5 cells assessed as time required for reducing viral RNA level by half at 10 uM by real time qRT-PCR analysis. Format: functional, organism-based. As to conditions: Hepacivirus hominis, subtype 1b Con1 Bart79I, Huh-7. The method, boiled down: (§4)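 Huh7.5 cells stably carrying Bart79I genotype 1b subgenomic replicon (G418 750 mg/ml selection, 3 weeks), 3×10⁵ cells/well with DMSO or compound. Dose series over 72 h, or 10 M for increasing periods. Viral and host GAPDH RNA measured by real-time qRT-PCR. EC50 and T1/2 taken from response curves of triplicate experiments.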

Data set [10] concerns Hepatitis C virus. The data set is described as follows: Antiviral activity against Hepatitis C virus Con1 Bart79I genotype 1b expressing NS5A S2204I mutant infected in human Huh7.5 cells assessed as inhibition of viral RNA replication at 10 uM by real time qRT-PCR analysis. Format: functional, organism-based. As to conditions: Hepacivirus hominis, subtype 1b Con1 Bart79I, Huh-7, TDE = time-dependent effect. The method, boiled down: as §4

A short description of data set [11]: Cytotoxicity against human Huh7.5 cells assessed as cell viability after 72 hrs by MTT assay. Format: cell-based, Huh-7.
In data set [12] the test system is Hepatitis C virus. The data set is described as follows: Antiviral activity against Hepatitis C virus Con1 Bart79I genotype 1b expressing YFP infected in human Huh7.5 cells assessed as NS5A S2204I mutant synthesis at 10 uM after 72 hrs by FACS analysis (reference value: 52.2%). Format: functional, Hepacivirus hominis, subtype 1b Con1 Bart79I, Huh-7. Summed up:
as §1

In data set [13] the test system is Hepatitis C virus. The data set is described as follows: Antiviral activity against Hepatitis C virus Con1 Bart79I genotype 1b expressing NS5A S2204I mutant infected in human Huh7.5 cells assessed as inhibition of viral RNA replication after 72 hrs by real time qRT-PCR analysis. Format: functional, organism-based. The following applies: subtype 1b Con1 Bart79I. The method, boiled down: as §4

Data set [14] can be described thus: Inhibition of recombinant HCV N-terminal hexahistidine-tagged NS5B Cdelta21 RdRp expressed in Escherichia coli assessed as incorporation of [alpha-32P]-UTP in RNA after 2 hrs by autoradiographic analysis. Details: species or system Hepacivirus hominis. The method, boiled down: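 N-terminal His6-tagged recombinant HCV NS5B from E. coli, primer-dependent elongation with poly(A) template (1 µg) and oligo(U)20 (10 pmol). Buffer: 50 mM Tris-HCl pH 7.5, 50 mM NaCl, 100 mM K glutamate, 2 mM MgCl2, 1 mM DTT, RNase inhibitor, UTP plus [α-³²P]UTP. Increasing compound concentrations; IC50 from dose-response curve.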

Data set [15] in a line: Selectivity index, ratio of CC50 for human Huh7.5 cells to EC50 for Hepatitis C virus JFH-1 J6 genotype 2a infected in human Huh7.5 cells. The following applies: read-out: Ratio CC50/EC50. Format: toxicity, cell-based, Huh-7.
Data set [16] has as its system Hepatitis C virus. Nature of the data set: Antiviral activity against Hepatitis C virus JFH-1 J6 genotype 2a infected in human Huh7.5 cells assessed as inhibition of viral RNA replication after 72 hrs by luciferase reporter gene assay. As to conditions: subtype 2a JFH1 J6, Huh-7, 72 h. Type of data set: functional, organism-based, Hepacivirus hominis.
For data set [17], the system named is Hepatitis C virus. The data set is described as follows: Antiviral activity against Hepatitis C virus Con1 Bart79I genotype 1b infected in human Huh7.5 cells assessed as time required for reducing NS5A S2204I mutant level by half at 10 uM by Western blot analysis. Format: functional, organism-based. The following applies: Hepacivirus hominis, subtype 1b Con1 Bart79I, Huh-7. Summed up: as §2

Data set [18] concerns Hepatitis C virus. The data set is described as follows: Antiviral activity against Hepatitis C virus Con1 Bart79I genotype 1b expressing YFP infected in human Huh7.5 cells assessed as NS5A S2204I mutant synthesis at 10 uM after 48 hrs by FACS analysis (reference value: 52.2%). Format: functional, Hepacivirus hominis, subtype 1b Con1 Bart79I, Huh-7. Summed up:
as §1

The test system of data set [19] is Hepatitis C virus. The data set is described as follows: Antiviral activity against Hepatitis C virus JFH-1 J6 genotype 2a infected in human Huh7.5 cells assessed as inhibition of viral core synthesis at 10 uM by Western blot analysis. Format: functional, organism-based. As to conditions: Hepacivirus hominis, subtype 2a JFH1 J6, Huh-7, TDE = time-dependent effect. The method, boiled down: as §3

Setting [20] is: Hepacivirus hominis, subtype 2a JFH1 J6, Huh-7.

Turning to `C/C(=C\c1c[nH]c2ccc(C#N)cc12)C(=O)Nc1ccc(C(C)(C)C)cc1`, the Activity in the data set on Hepatitis C virus [1] worked out at 0.7%; with Hepatitis C virus [3] it was 32.2%; with Hepatitis C virus [12] it was 0.6%; in the data set on Hepatitis C virus [18] it was 11.8%. Besides, the inhibition entry was “tde” with Hepatitis C virus [2]; “Dose-dependent effect” with Hepatitis C virus [4] (setting [20]); “Dose-dependent effect” in the data set on Hepatitis C virus [6] (Hepacivirus hominis, Huh-7); “Dose-dependent effect” in the data set with Hepatitis C virus [7] (setting [20]); “tde” in the data set on Hepatitis C virus [10]; “Dose-dependent effect” with Hepatitis C virus [13] (Hepacivirus hominis, Huh-7). For the same compound, the inhibition entry in the data set with Hepatitis C virus [19] is “tde”. The concentration for a half-maximal effect (EC50) came out at 2 µM with Hepatitis C virus [4] (subtype 2a JFH1 J6, Huh-7, 120 h); 2.5 µM with Hepatitis C virus [6] (Huh-7, 120 h); 1.9 µM in the data set with Hepatitis C virus [7] (subtype 2a JFH1 J6, Huh-7, 72 h); 0.6 µM with Hepatitis C virus [13] (Huh-7, 72 h); 1.1 µM in the data set with Hepatitis C virus [16]. In addition, the T1/2 with Hepatitis C virus [5] is 19.6 h; in the data set on Hepatitis C virus [9], 31.5 h; with Hepatitis C virus [17], 31.7 h. In data set [8], the “Ratio EC50” value turned out to be 3.2. Moreover, the CC50 at 72 h in data set [11] came to 61.8 µM. The IC50 in [14] was determined as 0.292 µM. Moreover, in [15], the selectivity ratio amounted to 56.9. Further, the 90% effect concentration (EC90) in the data set on Hepatitis C virus [16] is 2.1 µM.
